According to ChEMBL document CHEMBL1151957, “Design and synthesis of novel C14-hydroxyl substituted triptolide derivatives as potential selective antitumor agents” (J Med Chem, 2009):
pIC50: −log10 of the molar value. Active and inactive are the calls of the source. The rule behind the calls is not given here.

Tests used:
Assay type in all cases: functional, cell-based
PC-3 = assay: Cytotoxicity against human PC3 cells by SRB assay
Method in brief: (§1)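 Cells grown in RPMI 1640 with 10% heat-inactivated FBS, 2 mmol/L glutamine, 10 mmol/L HEPES pH 7.4, 5% CO2, 37 °C; MCF-7/ADR also given 1 mmol/L pyruvate and 0.01 mg/mL insulin. Treated in triplicate with graded concentrations for 72 h at 37 °C, read by SRB. IC50 (50% growth inhibition vs control) by logit method; three independent experiments.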

MDA-MB-468 = assay: Cytotoxicity against human MDA-MB-468 cells by SRB assay; method in brief: as §1
SK-OV-3 = assay: Cytotoxicity against human SKOV3 cells by SRB assay; method in brief: as §1
MDR = assay: Cytotoxicity against multidrug-resistant human KB/VCR cells by SRB assay in presence of MDR reversing agent verapamil
Method in brief: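 KB/VCR cells exposed to test agents together with the MDR reversal agent verapamil. Growth inhibition was read by SRB assay after 72 h treatment; each point is the mean of three independent experiments.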

CC(C)[C@]12O[C@H]1[C@@H]1O[C@]13[C@]1(O[C@H]1C[C@H]1C4=C(CC[C@@]13C)C(=O)OC4)[C@]21COS(=O)(=O)O1
pIC50 (PC-3): 4.86 | pIC50 (MDA-MB-468): < 4.00 | pIC50 (SK-OV-3): < 4.00

CC(C)[C@]1(O)[C@H](Cl)[C@@H]2O[C@]23[C@]2(O[C@H]2C[C@H]2C4=C(CC[C@@]23C)C(=O)OC4)[C@]12CO2
pIC50 (PC-3): 6.33 | pIC50 (MDA-MB-468): 6.68 | pIC50 (SK-OV-3): 6.85

CC(C)[C@]12O[C@H]1[C@@H]1O[C@]13[C@]1(O[C@H]1C[C@H]1C4=C(CC[C@@]13C)C(=O)OC4)[C@@]21CO1
pIC50 (PC-3): 5.57 | pIC50 (MDA-MB-468): 5.72 | pIC50 (SK-OV-3): 5.81

CC[C@]1(O)C[C@H]2CN(CCc3c([nH]c4ccccc34)[C@@](C(=O)OC)(c3cc4c(cc3OC)N(C=O)[C@H]3[C@@](O)(C(=O)OC)[C@H](OC(C)=O)[C@]5(CC)C=CCN6CC[C@]43[C@@H]65)C2)C1
Activity (MDR): Active

CC(C)[C@]12O[C@H]1[C@@H]1O[C@@]13[C@@]1(C)CCC4=C(COC4=O)[C@]1(O)C[C@@H]1O[C@@]13[C@]21CO1
pIC50 (PC-3): 5.13 | pIC50 (MDA-MB-468): 5.63 | pIC50 (SK-OV-3): 5.73
